Experimental data as given in publication PMC10694825 (The journal of physical chemistry. B, 2023).
Substitutions are numbered along the chain they refer to. Like-named read-outs stand apart in the source and are kept apart here.

What was measured:
PTP1B [1] = molecular target: T1, PTP1B (Homo sapiens, UniProt P18031); settings: cited from earlier work; for selectivity: inhibits PTP1B more potently than TCPTP (fold): PTP1B over TCPTP
T1 sequence (P18031 1-321): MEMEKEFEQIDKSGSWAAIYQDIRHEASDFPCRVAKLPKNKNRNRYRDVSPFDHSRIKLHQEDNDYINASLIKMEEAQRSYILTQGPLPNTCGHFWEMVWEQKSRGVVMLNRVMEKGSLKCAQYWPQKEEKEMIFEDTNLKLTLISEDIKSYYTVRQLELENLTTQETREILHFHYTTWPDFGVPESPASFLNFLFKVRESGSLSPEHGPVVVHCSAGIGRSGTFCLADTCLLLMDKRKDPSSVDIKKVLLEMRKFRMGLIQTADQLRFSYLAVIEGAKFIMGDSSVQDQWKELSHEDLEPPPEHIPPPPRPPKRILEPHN

PTP1B M282K = molecular target: T2, PTP1B M282K (Homo sapiens, UniProt P18031, M282K); assay: pNPP enzyme kinetics, M282K variant; type: biochemical; settings: PTP1B M282K vs wild type
T2 sequence (P18031 1-321 M282K): T1 sequence (P18031 1-321) with M282K
Summary of the method: (§1)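 Catalytic-domain constructs (PTP1B 1–351, TCPTP 1–317), with mutations made by Gibson assembly, expressed in E. coli BL21(DE3) and purified by Ni-affinity then anion exchange. Enzyme at 50 nM with 50 μg/mL BSA and test compound (0.5–500 μM) in 50 mM HEPES pH 7.3 with 10% DMSO, preincubated 1 h at 22 °C. Started with 20 mM pNPP; A405 read every 30 s for 8 min. IC50 from a Hill fit of initial rates.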

PTP1B Q290R = molecular target: T3, PTP1B Q290R (Homo sapiens, UniProt P18031, Q290R); assay: pNPP enzyme kinetics, Q290R variant; type: biochemical; settings: PTP1B Q290R vs wild type
T3 sequence (P18031 1-321 Q290R): T1 sequence (P18031 1-321) with Q290R
Summary of the method: as §1

TCPTP [2] = molecular target: T4, TCPTP (Homo sapiens, UniProt P17706); assay: pNPP enzyme kinetics, inhibition by amorphadiene; type: biochemical; settings: read-out: IC50 for TCPTP; wild type, pNPP substrate, this study
T4 sequence (P17706 1-317): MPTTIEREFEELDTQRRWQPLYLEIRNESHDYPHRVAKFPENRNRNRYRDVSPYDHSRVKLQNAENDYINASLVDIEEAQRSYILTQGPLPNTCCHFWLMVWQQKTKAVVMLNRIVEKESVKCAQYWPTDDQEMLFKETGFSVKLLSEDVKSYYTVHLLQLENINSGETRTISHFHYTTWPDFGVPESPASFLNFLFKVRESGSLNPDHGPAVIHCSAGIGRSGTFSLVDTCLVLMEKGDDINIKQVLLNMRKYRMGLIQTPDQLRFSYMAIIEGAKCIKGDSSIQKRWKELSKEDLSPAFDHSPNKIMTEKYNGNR
Summary of the method: (§2)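 Truncated enzymes (PTP1B 1–351, TCPTP 1–317) expressed in E. coli BL21(DE3), purified by Ni-affinity and anion-exchange. Reactions held 50 nM enzyme, 50 μg/mL BSA and terpenoid at 0.5–500 μM in 50 mM HEPES pH 7.3 with 10% DMSO for 1 h at 22 °C. 20 mM pNPP started the reaction; A405 read every 30 s over 8 min. Initial rates came from a standard curve, and IC50 from a Hill-equation fit. Selectivity was taken as the TCPTP/PTP1B IC50 ratio.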

PTP1B [3] = molecular target: T1, PTP1B; assay: pNPP enzyme kinetics, inhibition by amorphadiene; type: biochemical; settings: this study
Summary of the method: as §2

PTP1B L158F = molecular target: T5, PTP1B L158F (Homo sapiens, UniProt P18031, L158F); assay: pNPP enzyme kinetics, L158F variant; type: biochemical; settings: PTP1B L158F vs wild type
T5 sequence (P18031 1-321 L158F): T1 sequence (P18031 1-321) with L158F

TCPTP [4] = molecular target: T4, TCPTP; settings: read-out: IC50 for TCPTP; previously reported; cited from earlier work
TCPTP K280M = molecular target: T6, TCPTP K280M (Homo sapiens, UniProt P17706, K280M); assay: pNPP enzyme kinetics, K280M variant; type: biochemical; settings: TCPTP K280M vs wild type
T6 sequence (P17706 1-317 K280M): T4 sequence (P17706 1-317) with K280M
Summary of the method: as §1

TCPTP R288Q = molecular target: T7, TCPTP R288Q (Homo sapiens, UniProt P17706, R288Q); assay: pNPP enzyme kinetics, R288Q variant; type: biochemical; settings: TCPTP R288Q vs wild type
T7 sequence (P17706 1-317 R288Q): T4 sequence (P17706 1-317) with R288Q
Summary of the method: as §1

PTP1B [5] = molecular target: T1, PTP1B; settings: MD simulation, cited from earlier work
TCPTP L158F = molecular target: T8, TCPTP L158F (Homo sapiens, UniProt P17706, L158F); assay: pNPP enzyme kinetics, L158F variant; type: biochemical; settings: TCPTP L158F vs wild type
T8 sequence (P17706 1-317 L158F): T4 sequence (P17706 1-317) with L158F

Compound	selectivity: inhibits PTP1B more potently than TCPTP (fold) (PTP1B [1])	effect of mutation on potency (IC50) (PTP1B M282K)	effect of mutation on potency (IC50) (PTP1B Q290R)	IC50 (TCPTP [2]) [µM]	IC50 ratio (TCPTP/PTP1B), metric for selectivity (PTP1B [1]; previously reported)	IC50 (PTP1B [1]; read-out: IC50 for PTP1B, previously reported) [µM]	IC50 (PTP1B [3]; read-out: IC50 for PTP1B, wild type, pNPP substrate) [µM]	IC50 ratio (TCPTP/PTP1B), metric for selectivity (PTP1B [3])	IC50 of L158F mutant compared with wild type (PTP1B L158F)	IC50 (TCPTP [4]) [µM]	effect of mutation on IC50 (TCPTP K280M)	effect of mutation on IC50 (TCPTP R288Q)	occupancy of the β site (loc4), observed trajectories (PTP1B [5]; PTP1B with disordered α7 helix) [%]	occupancy of the β site (loc4), observed trajectories (PTP1B [5]; PTP1B with truncated α7 helix) [%]	IC50 of L158F mutant compared with wild type (TCPTP L158F)
CC(C)=CCC=C(C)C1CC=C(C)CC1 (stereo not drawn) [AB, α-bisabolene]	5–8 ×														
C=C(C)[C@@H]1CC[C@@H](C)[C@@H]2CCC(C)=C[C@@H]21 [AD, amorphadiene]	5–8 ×	reduced potency	reduced potency	27 ± 11.2	6.6 ± 1.8	53 ± 8	7.7 ± 2.4	3.5 ± 1.8	indistinguishable between wild-type and mutant enzymes	349 ± 77	no effect on the IC50	no effect on the IC50	0	88	indistinguishable between wild-type and mutant enzymes
